Assay results as given in ChEMBL document CHEMBL5543124, “Lead Compound Development of SRC-3 Inhibitors with Improved Pharmacokinetic Properties and Anticancer Efficacy” (J Med Chem, 2024).

Assays:
MCF7 = experiment: Cytotoxicity against human MCF7 cells assessed as inhibition of cell growth incubated for 72 hrs by MTT assay; format: functional, cell-based; conditions: MCF7, 72 h
[1] = Half life in human liver microsomes at 1 uM incubated for 30 mins in presence of NADPH by LC-MS/MS analysis; format: ADME, Microsome; conditions: 0.5 h
In short: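 Human liver microsomes (1 mg/mL final) in 100 mM phosphate buffer with or without NADPH; compound at 1 μM final, 37 °C. Samples taken at 0, 5, 10, 20, 30 min (0 and 30 min without NADPH), quenched with cold acetonitrile containing internal standards, analysed by LC-MS/MS; verapamil as control.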

[2] = Stability in CD-1 mouse plasma at 37.7 micromol/kg,ip administration measured after 22 hrs by LC-MS/MS analysis; format: ADME, cell-free; conditions: at 37.7 µmol/kg
In short: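 Female CD-1 mice (n=3) dosed i.p. at 37.7 μmol/kg (equimolar across compounds). Blood (20 μL) drawn at 0.25, 5 and 22 h and processed to plasma. Drug levels quantified by LC-MS/MS.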

[3] = Cytotoxicity against CD-1 mouse Primary hepatocyte assessed as inhibition of cell growth incubated for 72 hrs by MTT assay; format: toxicity, cell-based; conditions: primary hepatocytes
[4] = Half life in CD-1 mouse at 1 mg/kg,iv administration measured upto 48 hrs by LC-MS/MS analysis; format: ADME, organism-based; conditions: in vivo
In short: (§1)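 Single intravenous bolus in ICR male mice (n = 3, 6 weeks); dosing solution 0.5 mg/mL in 20% DMSO, 16% PEG, 4% dextrose in PBS. Tail-vein blood (10 μL) taken at 2, 5, 15, 30 min and 1, 2, 4, 8, 24, 48 h. Plasma quantified by LC-MS/MS against a 0.5–1000 ng/mL calibration; parameters from non-compartmental analysis.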

[5] = Tmax in CD-1 mouse at 1 mg/kg,iv administration measured upto 48 hrs by LC-MS/MS analysis; format: ADME, organism-based; conditions: in vivo
In short: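 Male ICR mice (n=3, 6 weeks) given 1 mg/kg i.v. from a 0.5 mg/mL solution in 20% DMSO/16% PEG/4% dextrose in PBS. Tail-vein blood (10 μL) drawn at 2, 5, 15 and 30 min and at 1, 2, 4, 8, 24 and 48 h. Plasma quantified by LC-MS/MS against 0.5–1000 ng/mL calibration standards with QC samples. Parameters from non-compartmental analysis.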

[6] = Cmax in CD-1 mouse at 1 mg/kg,iv administration measured upto 48 hrs by LC-MS/MS analysis; format: ADME, organism-based; conditions: in vivo; in short: as §1
[7] = AUC (0 to t) in CD-1 mouse at 1 mg/kg,iv administration measured upto 48 hrs by LC-MS/MS analysis; format: ADME, organism-based; conditions: in vivo; in short: as §1
[8] = Clearance in CD-1 mouse at 1 mg/kg,iv administration measured upto 48 hrs by LC-MS/MS analysis; format: ADME, organism-based; conditions: in vivo; in short: as §1
[9] = Half life in CD-1 mouse at 10 mg/kg,po administration measured upto 48 hrs by LC-MS/MS analysis; format: ADME, organism-based; conditions: in vivo
In short: (§2)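 Oral gavage in ICR male mice (n = 3); dosing solution 1 mg/mL in 20% DMSO, 16% PEG, 4% dextrose in PBS. Tail-vein blood (10 μL) taken at 15, 30 min and 1, 2, 4, 8, 24, 48 h. Plasma quantified by LC-MS/MS against a 0.5–1000 ng/mL calibration; parameters from a non-compartmental extravascular model.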

[10] = Tmax in CD-1 mouse at 10 mg/kg,po administration measured upto 48 hrs by LC-MS/MS analysis; format: ADME, organism-based; conditions: in vivo
In short: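 Male ICR mice (n=3) dosed by oral gavage at 10 mg/kg from a 1 mg/mL solution in 20% DMSO/16% PEG/4% dextrose in PBS. Tail-vein blood (10 μL) drawn at 15 and 30 min and at 1, 2, 4, 8, 24 and 48 h. Plasma quantified by LC-MS/MS against calibration standards. Parameters from non-compartmental extravascular model.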

[11] = Cmax in CD-1 mouse at 10 mg/kg,po administration measured upto 48 hrs by LC-MS/MS analysis; format: ADME, organism-based; conditions: in vivo; in short: as §2
[12] = AUC (0 to t) in CD-1 mouse at 10 mg/kg,po administration measured upto 48 hrs by LC-MS/MS analysis; format: ADME, organism-based; conditions: in vivo; in short: as §2
[13] = Oral bioavailability in CD-1 mouse at 10 mg/kg administration measured upto 48 hrs by LC-MS/MS analysis; format: ADME, organism-based; conditions: in vivo
[14] = biological target: Prostaglandin G/H synthase 1 (Homo sapiens, UniProt P23219); experiment: Inhibition of COX1 (unknown origin); format: toxicity
In short: (§3)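 Tested in a commercial off-target safety screening panel of 78 targets. Values reported as RC50, taken as IC50 except for agonist mode, where RC50 is EC50.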

[15] = biological target: T1, Prostaglandin G/H synthase 2 (Homo sapiens, UniProt P35354); experiment: Inhibition of COX2 (unknown origin); format: toxicity; in short: as §3
T1 sequence (P35354 whole entry): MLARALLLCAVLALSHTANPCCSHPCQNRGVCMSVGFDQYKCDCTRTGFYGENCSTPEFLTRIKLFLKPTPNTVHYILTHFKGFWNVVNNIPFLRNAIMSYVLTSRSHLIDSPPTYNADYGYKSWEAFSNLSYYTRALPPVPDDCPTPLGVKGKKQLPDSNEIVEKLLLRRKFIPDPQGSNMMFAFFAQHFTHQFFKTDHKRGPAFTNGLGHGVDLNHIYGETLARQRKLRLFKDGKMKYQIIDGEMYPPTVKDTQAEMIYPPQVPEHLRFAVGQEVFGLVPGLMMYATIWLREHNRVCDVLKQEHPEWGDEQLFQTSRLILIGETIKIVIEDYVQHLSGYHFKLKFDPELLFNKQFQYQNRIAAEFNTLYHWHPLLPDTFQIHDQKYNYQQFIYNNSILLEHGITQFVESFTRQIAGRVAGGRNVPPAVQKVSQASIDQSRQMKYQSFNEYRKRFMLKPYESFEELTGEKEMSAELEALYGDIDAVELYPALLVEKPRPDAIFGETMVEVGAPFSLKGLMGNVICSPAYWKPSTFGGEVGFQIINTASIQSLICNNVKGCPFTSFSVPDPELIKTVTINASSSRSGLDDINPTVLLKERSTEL

[16] = biological target: Voltage-gated inwardly rectifying potassium channel KCNH2 (Homo sapiens, UniProt Q12809); experiment: Inhibition of hERG transfected in HEK293 cells by patch clamp assay; format: toxicity, cell-based
hERG (KCNH2) = hERG (KCNH2) (Homo sapiens, UniProt Q12809); experiment: Inhibition of hERG transfected in HEK293 cells at 30 uM by patch clamp assay relative to control; format: toxicity, cell-based; conditions: HEK293 cells transfected with hERG
[17] = Drug concentration in CD-1 mouse plasma at 37.7 micromol/kg,ip administration measured after 22 hrs by LC-MS/MS analysis; format: ADME, cell-free; conditions: dose 37.7 µmol/kg
In short: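 Female CD-1 mice (n = 3) dosed ip at 37.7 μmol/kg. Blood (20 μL) taken at 0.25, 5 and 22 h, processed to plasma, and drug quantified by LC-MS/MS.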

[18] = Stability in human plasma incubated upto 150 mins; format: ADME, cell-free; conditions: 2.5 h
[19] = Toxicity in mouse assessed as mild stress at 100 mg/kg,po administration for 4 weeks; format: organism-based; conditions: in vivo, 672 h
In short: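 Mice dosed orally at up to 100 mg/kg, the highest dose tested. Observed for signs of stress.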

[20] = Toxicity in mouse assessed as body weight loss at 50 mg/kg,po administration for 4 weeks; format: organism-based; conditions: in vivo, 672 h
In short: (§4)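 Mice dosed orally once daily at 50 or 100 mg/kg for 4 weeks. Body weight monitored throughout.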

[21] = Toxicity in mouse assessed as body weight loss at 100 mg/kg,po administration for 4 weeks; format: organism-based; conditions: in vivo, 672 h; in short: as §4
CYP1A2 = experiment: Stability in human liver microsomes assessed as CYP1A2-mediated drug metabolism incubated for 1 hr; format: ADME, Microsome; conditions: read-out: Drug metabolism

Sequence of Voltage-gated inwardly rectifying potassium channel KCNH2 (Q12809 whole entry): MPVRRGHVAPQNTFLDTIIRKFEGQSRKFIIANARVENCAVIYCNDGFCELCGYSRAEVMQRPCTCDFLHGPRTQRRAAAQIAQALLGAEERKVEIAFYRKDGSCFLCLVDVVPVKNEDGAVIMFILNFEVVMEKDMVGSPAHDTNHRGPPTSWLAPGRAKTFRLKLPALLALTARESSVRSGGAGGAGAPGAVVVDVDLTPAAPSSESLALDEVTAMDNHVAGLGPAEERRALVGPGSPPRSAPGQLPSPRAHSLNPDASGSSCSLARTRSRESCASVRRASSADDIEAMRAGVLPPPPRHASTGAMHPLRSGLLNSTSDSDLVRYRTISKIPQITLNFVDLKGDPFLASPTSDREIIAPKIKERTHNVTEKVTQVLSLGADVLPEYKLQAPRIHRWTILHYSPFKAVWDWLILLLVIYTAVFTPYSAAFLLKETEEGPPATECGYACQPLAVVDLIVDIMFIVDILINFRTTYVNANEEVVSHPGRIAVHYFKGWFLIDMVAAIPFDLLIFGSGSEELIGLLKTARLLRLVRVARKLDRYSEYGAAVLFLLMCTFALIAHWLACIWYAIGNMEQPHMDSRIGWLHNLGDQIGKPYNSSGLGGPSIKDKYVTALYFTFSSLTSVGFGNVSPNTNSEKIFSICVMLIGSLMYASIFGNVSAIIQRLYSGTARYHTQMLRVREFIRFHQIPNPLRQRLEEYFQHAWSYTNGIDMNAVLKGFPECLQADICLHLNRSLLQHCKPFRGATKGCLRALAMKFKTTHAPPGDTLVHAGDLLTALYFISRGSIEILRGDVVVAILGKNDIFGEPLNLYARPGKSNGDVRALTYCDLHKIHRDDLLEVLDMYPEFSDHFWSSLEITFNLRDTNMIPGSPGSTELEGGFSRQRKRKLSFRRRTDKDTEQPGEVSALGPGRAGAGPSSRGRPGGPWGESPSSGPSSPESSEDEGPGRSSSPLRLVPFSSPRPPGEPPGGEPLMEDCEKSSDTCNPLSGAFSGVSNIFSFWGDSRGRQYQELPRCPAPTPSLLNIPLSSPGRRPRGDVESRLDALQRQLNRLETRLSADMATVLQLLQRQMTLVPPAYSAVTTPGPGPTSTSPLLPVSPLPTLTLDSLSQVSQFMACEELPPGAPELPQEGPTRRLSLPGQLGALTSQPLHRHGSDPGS
Sequence of hERG (KCNH2) (Q12809 whole entry): as above
Sequence of Prostaglandin G/H synthase 1 (P23219 whole entry): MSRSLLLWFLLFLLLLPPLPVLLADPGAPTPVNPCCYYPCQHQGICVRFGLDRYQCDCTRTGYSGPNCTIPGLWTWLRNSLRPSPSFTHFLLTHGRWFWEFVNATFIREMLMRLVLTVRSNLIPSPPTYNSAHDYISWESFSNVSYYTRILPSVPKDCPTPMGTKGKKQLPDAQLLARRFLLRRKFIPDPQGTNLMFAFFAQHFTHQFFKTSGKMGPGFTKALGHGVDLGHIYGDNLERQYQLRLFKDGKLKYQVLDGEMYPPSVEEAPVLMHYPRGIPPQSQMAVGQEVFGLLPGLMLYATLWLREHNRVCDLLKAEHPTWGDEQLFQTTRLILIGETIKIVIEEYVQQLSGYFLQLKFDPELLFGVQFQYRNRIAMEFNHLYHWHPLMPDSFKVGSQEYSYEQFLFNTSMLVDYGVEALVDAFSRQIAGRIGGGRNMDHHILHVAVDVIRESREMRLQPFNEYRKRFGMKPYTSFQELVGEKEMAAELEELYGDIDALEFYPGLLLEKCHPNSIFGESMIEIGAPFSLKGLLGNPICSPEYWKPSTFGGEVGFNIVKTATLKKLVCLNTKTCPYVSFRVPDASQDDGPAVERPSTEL

C/C(=N\N=c1/[nH]c2cc(F)c(F)cc2n1C)c1ccncn1
IC50 (MCF7): 10.7 nM

C/C(=N\N=c1n(C)c2ccccc2n1C)c1ccc(F)cn1
IC50 (MCF7): > 1000 nM

C/C(=N\N=c1/[nH]c2cc(F)c(F)cc2n1C)c1ccccn1
IC50 (MCF7): 6.3 nM

C/C(=N\Nc1nc2cc(F)ccc2n1C)c1ccc(F)cn1
IC50 (MCF7): 2.5 nM
t1/2 [1]: 5.76 min
Stability [2]: Stable

C/C(=N\N=c1/sc2ccccc2n1C)c1ccc(F)cn1
IC50 (MCF7): > 1000 nM

C/C(=N\N=c1/[nH]c2cc(F)c(F)cc2n1C)c1ccc(OCCCS(C)(=O)=O)cn1
IC50 (MCF7): 249 nM

C/C(=N\N=c1/[nH]c2cc(F)c(F)cc2n1C)c1ccc(-c2cnn(C)c2)cn1
IC50 (MCF7): 6.7 nM

C/C(=N\N=c1/[nH]c2cc(F)c(F)cc2n1C)c1ccc(C(=O)O)cn1
IC50 (MCF7): > 1000 nM

C/C(=N\Nc1nc2ccccc2n1C)c1ccccn1
IC50 (MCF7): 22 nM
t1/2 [1]: 3 min

C/C(=N\N=c1/[nH]c2cc(F)c(F)cc2n1C)c1ccncc1
IC50 (MCF7): > 1000 nM

C/C(=N\Oc1nc2ccccc2n1C)c1ccccn1
IC50 (MCF7): > 1000 nM

COC(=O)c1ccc(/C(C)=N/N=c2\[nH]c3cc(F)c(F)cc3n2C)nc1
IC50 (MCF7): 2.9 nM

Cn1c(N2N=C(c3ccccn3)CC2=O)nc2ccccc21
IC50 (MCF7): > 1000 nM

C/C(=N\N=c1/[nH]c2cc(F)c(F)cc2n1C)c1ccc(C(=O)N2CCOCC2)cn1
IC50 (MCF7): 44.7 nM

C/C(=N\N=c1/[nH]c2cc(F)c(F)cc2n1C)c1cocn1
IC50 (MCF7): > 1000 nM

C/C(=N\N=c1/[nH]c2cc(F)c(F)cc2n1C)c1ccc(C(N)=O)cn1
IC50 (MCF7): 2.7 nM

C/C(=N\N=c1/[nH]c2cc(Cl)c(Cl)cc2n1C)c1ccc(F)cn1
IC50 (MCF7): 18 nM

C/C(=N\Nc1nc2ccccc2n1C)c1ccc(F)cn1
IC50 (MCF7): 5.4 nM
t1/2 [1]: 4.93 min
Stability [2]: Stable

C/C(=N\N=c1/[nH]c2cc(F)c(F)cc2n1C)c1ccc(OCCCN2CCOCC2)cn1
IC50 (MCF7): 30.5 nM

C/C(=N\Nc1nc2cc(F)c(F)cc2n1C)c1ncccn1
IC50 at 72 h [3]: > 1000 nM
t1/2 [4]: 195 min
Tmax [5]: 1.98 min
Cmax [6]: 552 ng/mL
AUCt [7]: 87.6 ng·h/mL
clearance [8]: 176 mL/min/kg
t1/2 [9]: 545 min
Tmax [10]: 15 min
Cmax [11]: 89 ng/mL
AUCt [12]: 477 ng·h/mL
F [13]: 54.4%
IC50 [14]: 2900 nM
IC50 [15]: 2400 nM
IC50 [16]: > 30000 nM
inhibition at 30 µM (hERG (KCNH2)): < 50%
t1/2 [1]: 3.71 min
concentration at 22 h [17]: 117 nM
Stability [18]: Stable
Activity [19]: Non-Toxic
Activity [20]: Non-Toxic
Activity [21]: Non-Toxic
Stability [2]: Stable
metabolised at 1 h (CYP1A2): 98%

C/C(=N\N=c1/[nH]c2cc(F)c(F)cc2n1C)c1cn(C)cn1
IC50 (MCF7): > 1000 nM

Cn1c(NNC(=O)c2ccccn2)nc2ccccc21
IC50 (MCF7): 494 nM

C/C(=N\N=c1/[nH]c2cc(F)c(F)cc2n1C)c1cccs1
IC50 (MCF7): > 1000 nM

C/C(=N\N=c1/[nH]c2cc(F)c(F)cc2n1C)c1ccc(-c2nnn[nH]2)cn1
IC50 (MCF7): > 1000 nM

C/C(=N\N=c1/[nH]c2cc(F)c(F)cc2n1C)c1cccnc1
IC50 (MCF7): > 1000 nM

C/C(=N\N=c1/[nH]c2cc(F)c(F)cc2n1C)c1ccccc1
IC50 (MCF7): > 1000 nM
